# How the values were obtained:
# KB = assay: Cytotoxicity activity against human KB cells; type: functional, cell-based
# Procedure, shortened: (§1)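 IC50 in μM against KB (nasopharyngeal epidermoid carcinoma) and MRC5 (normal fetal lung) cells, with taxotere as the positive control.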
# MRC5 = assay: Cytotoxicity activity against human MRC5 cells; type: cell-based; procedure, shortened: as §1
# Escherichia coli = assay: Antimicrobial activity against Escherichia coli ATCC 25922 after 24 hrs; type: functional
# Trichophyton rubrum = assay: Antimicrobial activity against Trichophyton rubrum SNB-TR1 after 5 days; type: functional; conditions: SNB-TR1, 120 h
# Procedure, shortened: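 MIC against the dermatophyte T. rubrum, with itraconazole as the reference drug.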
# Staphylococcus aureus = assay: Antimicrobial activity against Staphylococcus aureus ATCC 29213 after 24 hrs; type: functional; conditions: ATCC 29213, 24 h
# [1] = Cytotoxicity activity against human MDA435 cells; conditions: MDA-MB-435
# Candida albicans = assay: Antimicrobial activity against Candida albicans ATCC 10231 after 24 hrs; conditions: ATCC 10231, 24 h
# Aspergillus fumigatus = assay: Antimicrobial activity against Aspergillus fumigatus SNB-AF1 after 24 hrs; conditions: SNB-AF1, 24 h
# Candida parapsilosis = assay: Antimicrobial activity against Candida parapsilosis ATCC 22019 after 24 hrs; conditions: Lodderomyces parapsilosis, ATCC 22019, 24 h
# [2] = Selectivity index, ratio of IC50 for human MRC5 cells to IC50 for Aspergillus […] SNB-AF1
# [3] = Selectivity index, ratio of IC50 for human MRC5 cells to IC50 for Candida albicans ATCC 10231
# [4] = Selectivity index, ratio of IC50 for human MRC5 cells to IC50 for Trichophyton rubrum SNB-TR1
# [5] = Selectivity index, ratio of IC50 for human MRC5 cells to IC50 for Escherichia coli ATCC 25922
# [6] = Selectivity index, ratio of IC50 for human MRC5 cells to IC50 for Candida parapsilosis ATCC 22019
# [7] = Selectivity index, ratio of IC50 for human MRC5 cells to IC50 for Staphylococcus aureus ATCC 29213
molecule,measurement,setting,value
CC(=O)O[C@@]12CO[C@@H]1C[C@H](O)[C@@]1(C)C(=O)[C@H](O)C3=C(C)[C@@H](OC(=O)[C@H](O)[C@@H](NC(=O)OC(C)(C)C)c4ccccc4)C[C@@](O)([C@@H](OC(=O)c4ccccc4)[C@H]21)C3(C)C [DOCETAXEL],IC50,KB,0.0002 µM
same,IC50,MRC5,0.0005 µM
GENTAMICIN,MIC,Escherichia coli,8 µg/mL
C/C(=C\Cc1c(O)c(Cl)c(C)c(C(=O)O)c1O)CC/C=C(\C)CCCC(C)(C)O,MIC,Trichophyton rubrum,32 µg/mL
same,MIC,"Escherichia coli; ATCC 25922, 24 h",8 µg/mL
same,MIC,Staphylococcus aureus,32 µg/mL
same,IC50,KB,47.3 µM
same,IC50,[1],42.4 µM
same,IC50,MRC5,62.1 µM
same,MIC,Candida albicans,16 µg/mL
same,MIC,Aspergillus fumigatus,128 µg/mL
same,MIC,Candida parapsilosis,16 µg/mL
same,Selectivity Index,[2],0.2
same,selectivity ratio,[3],1.6
same,Selectivity Index,[4],0.8
same,selectivity ratio,[5],3.3
same,selectivity ratio,[6],1.6
same,selectivity ratio,[7],0.8
CCC(C)n1ncn(-c2ccc(N3CCN(c4ccc(OCC5COC(Cn6cncn6)(c6ccc(Cl)cc6Cl)O5)cc4)CC3)cc2)c1=O (configuration not stated) [ITRACONAZOLE],MIC,Trichophyton rubrum,0.03 µg/mL
same,MIC,Aspergillus fumigatus,0.5 µg/mL
CC(C)=CCC/C(C)=C/CCC(C)(O)C1Cc2c(O)c(C=O)c(C)c(Cl)c2O1 (configuration not stated),MIC,Trichophyton rubrum,128 µg/mL
same,MIC,"Escherichia coli; ATCC 25922, 24 h",64 µg/mL
same,MIC,Staphylococcus aureus,128 µg/mL
same,IC50,KB,16.5 µM
same,IC50,[1],16.4 µM
same,IC50,MRC5,15.1 µM
same,MIC,Candida albicans,128 µg/mL
same,MIC,Aspergillus fumigatus,> 128 µg/mL
same,MIC,Candida parapsilosis,128 µg/mL
CC(C)=CCC/C(C)=C/CC/C(C)=C/Cc1c(O)c(Cl)c(C)c(C(=O)O)c1O,MIC,Trichophyton rubrum,8 µg/mL
same,MIC,"Escherichia coli; ATCC 25922, 24 h",1 µg/mL
same,MIC,Staphylococcus aureus,4 µg/mL
same,IC50,KB,36.6 µM
same,IC50,[1],15.1 µM
same,IC50,MRC5,19.7 µM
same,MIC,Candida albicans,16 µg/mL
same,MIC,Aspergillus fumigatus,64 µg/mL
same,MIC,Candida parapsilosis,16 µg/mL
same,Selectivity Index,[2],0.1
same,selectivity ratio,[3],0.5
same,Selectivity Index,[4],1
same,selectivity ratio,[5],8
same,selectivity ratio,[6],0.5
same,selectivity ratio,[7],2
CC(C)=CCCC(C)(O)CCC/C(C)=C/Cc1c(O)c(Cl)c(C)c(C(=O)O)c1O (configuration not stated),MIC,Trichophyton rubrum,4 µg/mL
same,MIC,"Escherichia coli; ATCC 25922, 24 h",8 µg/mL
same,MIC,Staphylococcus aureus,32 µg/mL
same,IC50,KB,28.4 µM
same,IC50,[1],4.9 µM
same,IC50,MRC5,13.7 µM
same,MIC,Candida albicans,32 µg/mL
same,MIC,Aspergillus fumigatus,32 µg/mL
same,MIC,Candida parapsilosis,32 µg/mL
same,Selectivity Index,[2],0.2
same,selectivity ratio,[3],0.2
same,Selectivity Index,[4],1.5
same,selectivity ratio,[5],0.7
same,selectivity ratio,[6],0.2
same,selectivity ratio,[7],0.2
OC(Cn1cncn1)(Cn1cncn1)c1ccc(F)cc1F [FLUCONAZOLE],MIC,Candida albicans,4 µg/mL
same,MIC,Candida parapsilosis,4 µg/mL
Cc1onc(-c2ccccc2)c1C(=O)N[C@@H]1C(=O)N2[C@@H]1SC(C)(C)[C@@H]2C(=O)O [OXACILLIN],MIC,Staphylococcus aureus,0.5 µg/mL

# From ChEMBL document CHEMBL3352767, “Antibacterial ilicicolinic acids C and D and ilicicolinal from Neonectria discophora SNB-CN63 isolated from a termite nest” (J Nat Prod, 2015)
